Values after ≈ are worked out from the molar mass of the structure shown. Active and inactive are the calls of the source. No cut-off for these calls is given here.
Columns and labels:
Bacillus subtilis = experiment: Antimicrobial activity against Bacillus subtilis ATCC 6633 at 400 ug after 18 hrs by disc-diffusion method; type: functional; conditions: ATCC 6633, 18 h, read-out: IZ
How it was run: (§1)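 Disc diffusion on Mueller-Hinton II agar per CLSI; 9 mm paper discs loaded with 400 µg compound from DMSO solution, dried, placed on agar; growth inhibition zone diameter read after 18 h at 35°C.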

CCRF-SB = experiment: Cytotoxicity against human CCRF-SB cells after 96 hrs by MTT assay; type: functional
How it was run: (§2)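 Leukaemia/lymphoma lines seeded at 1×10^5 cells/ml in RPMI-1640 with 10% FCS and penicillin/streptomycin; incubated with serial dilutions at 37°C, 5% CO2; viability by MTT after 96 h; value is concentration reducing proliferation by 50%, with untreated controls undergoing at least three rounds of multiplication.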

Vaccinia virus = experiment: Antiviral activity against Human Vaccinia virus ATCC VR-1549 infected in African green monkey Vero 76 cells assessed as reduction of virus-plaque formation after 3 days by crystal violet staining; type: functional, organism-based; conditions: Orthopoxvirus vaccinia, ATCC VR-1549, Vero, 72 h
Micrococcus luteus [1] = experiment: Antimicrobial activity against Micrococcus luteus ATCC 10240 at 400 ug after 18 hrs by disc-diffusion method; type: functional; conditions: ATCC 10240, 18 h, read-out: IZ; how it was run: as §1
[2] = Cytotoxicity against bovine MDBK cells assessed as cell viability after 48 to 96 hrs by MTT assay; type: cell-based, Bos taurus; conditions: cattle
[3] = Antiviral activity against Bovine viral diarrhea virus 1-NADL ATCC VR-534 infected in MDBK cells assessed as protection against virus-induced cytopathogenicity after 3 to 4 days by MTT assay; type: functional, cell-based; conditions: Bovine viral diarrhea virus isolates and strains, ATCC VR-534, MDBK
How it was run: (§3)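 Cells seeded in 96-well plates (BHK 5x10^4, MDBK 3x10^4 cells/well), grown overnight to confluence, infected at m.o.i. 0.01 (BHK for Reo-1, MDBK for BVDV); serial compound dilutions in maintenance medium with 0.5% inactivated FBS added after 1 h; viability by MTT after 3–4 days at 37°C; EC50 for 50% protection by linear regression.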

Micrococcus luteus [4] = experiment: Antimicrobial activity against Micrococcus luteus ATCC 9341 at 400 ug after 18 hrs by disc-diffusion method; type: functional; conditions: ATCC 9341, 18 h, read-out: IZ; how it was run: as §1
Staphylococcus aureus [5] = experiment: Antimicrobial activity against Staphylococcus aureus ATCC 6538 after 18 hrs by twofold serial microdilution method; type: functional; conditions: ATCC 6538, 18 h
Staphylococcus aureus [6] = experiment: Antimicrobial activity against Staphylococcus aureus ATCC 25923 at 400 ug after 18 hrs by disc-diffusion method; type: functional; conditions: ATCC 25923, 18 h, read-out: IZ; how it was run: as §1
Staphylococcus aureus [7] = experiment: Antimicrobial activity against Staphylococcus aureus ATCC 25923 after 18 hrs by twofold serial microdilution method; type: functional; conditions: ATCC 25923, 18 h
Human alphaherpesvirus 1 = experiment: Antiviral activity against Human herpesvirus 1 KOS ATCC VR-1493 infected in African green monkey Vero 76 cells assessed as reduction of virus-plaque formation after 3 days by crystal violet staining; type: functional, organism-based; conditions: Human alphaherpesvirus 1, KOS ATCC VR1493, Vero, 72 h
How it was run: (§4)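 Plaque reduction: Vero-76 at 2x10^5 cells/well grown to confluent monolayers, infected 2 h at 50–100 PFU/well; after removing unadsorbed virus, overlay of D-MEM, 1% inactivated FBS, 0.75% methylcellulose with or without serial compound dilutions; 3 days at 37°C, fixed and stained with crystal violet in 50% ethanol, plaques counted; EC50 by linear regression.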

Proteus vulgaris = experiment: Antimicrobial activity against Proteus vulgaris NCTC 4635 at 400 ug after 18 hrs by disc-diffusion method; type: functional; how it was run: as §1
[8] = test system: Mammalian orthoreovirus 1; experiment: Antiviral activity against Reovirus type-1 ATCC VR-214 infected in BHK cells assessed as protection against virus-induced cytopathogenicity after 3 to 4 days by MTT assay; type: functional, cell-based; conditions: Mammalian orthoreovirus 1, ATCC VR-214, BHK; how it was run: as §3
Staphylococcus aureus [9] = experiment: Antimicrobial activity against Staphylococcus aureus NCTC 4163 at 400 ug after 18 hrs by disc-diffusion method; type: functional; conditions: NCTC 4163, 18 h, read-out: IZ; how it was run: as §1
Staphylococcus aureus [10] = experiment: Antimicrobial activity against Staphylococcus aureus ATCC 29213 at 400 ug after 18 hrs by disc-diffusion method; type: functional; conditions: ATCC 29213, 18 h, read-out: IZ; how it was run: as §1
[11] = test system: Mycobacterium tuberculosis; experiment: Antimycobacterial activity against drug-sensitive Mycobacterium tuberculosis Spec. 192; type: functional
How it was run: (§5)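 Classical test-tube successive-dilution method in Youmans' modification of Proskauer and Beck liquid medium with 10% bovine serum. Inoculum came from 14-day cultures. DMSO stock was 10 mg/mL, diluted geometrically in medium. Tubes were incubated at 37 °C. Concentrations tested were 3.1, 6.2, 12.5, 25, 50 and 100 µg/ml. MIC is the minimum concentration inhibiting growth relative to compound-free tubes.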

Staphylococcus aureus [12] = experiment: Antimicrobial activity against Staphylococcus aureus NCTC 4163 after 18 hrs by twofold serial microdilution method; type: functional; conditions: NCTC 4163, 18 h
Coxsackievirus B5 = experiment: Antiviral activity against Human coxsackievirus B5 ATCC VR-29 infected in African green monkey Vero 76 cells assessed as reduction of virus-plaque formation after 3 days by crystal violet staining; type: functional, organism-based; conditions: Enterovirus B, ATCC VR-29, Vero, 72 h; how it was run: as §4
Enterococcus faecalis = experiment: Antimicrobial activity against Enterococcus faecalis ATCC 29212 at 400 ug after 18 hrs by disc-diffusion method; type: functional; how it was run: as §1
Staphylococcus aureus [13] = experiment: Antimicrobial activity against Staphylococcus aureus ATCC 29213 after 18 hrs by twofold serial microdilution method; type: functional; conditions: ATCC 29213, 18 h
WIL2-NS = experiment: Cytotoxicity against human WIL2-NS cells after 96 hrs by MTT assay; type: functional; how it was run: as §2
[14] = test system: Vesicular stomatitis virus; experiment: Antiviral activity against Vesicular stomatitis virus ATCC VR 1540 infected in African green monkey Vero 76 cells assessed as reduction of virus-plaque formation after 2 days by crystal violet staining; type: functional, organism-based; conditions: ATCC VR 1540, Vero, 48 h
[15] = test system: Staphylococcus epidermidis; experiment: Antimicrobial activity against Staphylococcus epidermidis ATCC 12228 at 400 ug after 18 hrs by disc-diffusion method; type: functional; conditions: ATCC 12228, 18 h, read-out: IZ; how it was run: as §1
[16] = test system: Staphylococcus epidermidis; experiment: Antimicrobial activity against Staphylococcus epidermidis ATCC 35984 after 18 hrs by twofold serial microdilution method; type: functional; conditions: ATCC 35984, 18 h
Yellow fever virus = experiment: Antiviral activity against Yellow fever virus 17D infected in BHK cells assessed as protection against virus-induced cytopathogenicity after 3 to 4 days by MTT assay; type: functional, cell-based
Poliovirus 1 = experiment: Antiviral activity against Poliovirus type 1 ATCC VR-1562 infected in African green monkey Vero 76 cells assessed as reduction of virus-plaque formation after 2 days by crystal violet staining; type: functional, organism-based; conditions: Enterovirus C, ATCC VR-1562, Vero, 48 h
Staphylococcus aureus [17] = experiment: Antimicrobial activity against Staphylococcus aureus ATCC 6538 at 400 ug after 18 hrs by disc-diffusion method; type: functional; conditions: ATCC 6538, 18 h, read-out: IZ; how it was run: as §1
[18] = Cytotoxicity against BHK cells assessed as cell viability after 48 to 96 hrs by MTT assay; type: cell-based, Mesocricetus auratus; conditions: hamster
[19] = test system: Mycobacterium tuberculosis; experiment: Antimycobacterial activity against Mycobacterium tuberculosis H37Rv ATCC 25618; type: functional; how it was run: as §5
[20] = Cytotoxicity against human MT4 cells; type: cell-based
Bacillus cereus = experiment: Antimicrobial activity against Bacillus cereus ATCC 11778 at 400 ug after 18 hrs by disc-diffusion method; type: functional; conditions: ATCC 11778, 18 h, read-out: IZ; how it was run: as §1
[21] = test system: Staphylococcus epidermidis; experiment: Antimicrobial activity against Staphylococcus epidermidis ATCC 35984 at 400 ug after 18 hrs by disc-diffusion method; type: functional; conditions: ATCC 35984, 18 h, read-out: IZ; how it was run: as §1
CCRF-CEM = experiment: Cytotoxicity against human CCRF-CEM cells after 96 hrs by MTT assay; type: functional; how it was run: as §2
[22] = Cytotoxicity against African green monkey Vero 76 cells assessed as cell viability after 48 to 96 hrs by crystal violet staining; type: cell-based; conditions: chlorocebus sabaeus
[23] = test system: Staphylococcus epidermidis; experiment: Antimicrobial activity against Staphylococcus epidermidis ATCC 12228 after 18 hrs by twofold serial microdilution method; type: functional; conditions: ATCC 12228, 18 h
[24] = test system: Human immunodeficiency virus 1; experiment: Antiviral activity against HIV1 3B infected in human MT4 cells assessed as protection against virus-induced cytopathogenicity by MTT assay; type: functional, organism-based; conditions: Human immunodeficiency virus 1, 3B
Enterococcus hirae = experiment: Antimicrobial activity against Enterococcus hirae ATCC 10541 at 400 ug after 18 hrs by disc-diffusion method; type: functional; how it was run: as §1

Row | SMILES | zone of inhibition at 400 µg/disc (Bacillus subtilis) [mm] | CC50 (CCRF-SB) [µM] | EC50 (Vaccinia virus) [µM] | zone of inhibition at 400 µg/disc (Micrococcus luteus [1]) [mm] | CC50 [2] [µM] | EC50 [3] [µM] | zone of inhibition at 400 µg/disc (Micrococcus luteus [4]) [mm] | MIC (Staphylococcus aureus [5]) [µg/mL] | zone of inhibition at 400 µg/disc (Staphylococcus aureus [6]) [mm] | MIC (Staphylococcus aureus [7]) [µg/mL] | EC50 (Human alphaherpesvirus 1) [µM] | inhibition zone (IZ) (Proteus vulgaris) | EC50 [8] [µM] | zone of inhibition at 400 µg/disc (Staphylococcus aureus [9]) [mm] | zone of inhibition at 400 µg/disc (Staphylococcus aureus [10]) [mm] | MIC [11] [µg/mL] | MIC (Staphylococcus aureus [12]) [µg/mL] | EC50 (Coxsackievirus B5) [µM] | MIC (Staphylococcus aureus [13]) [µg/mL] | CC50 (WIL2-NS) [µM] | also measured
1 | N#Cc1ccc(NC(=S)Nc2cccc(C(F)(F)F)c2)cc1 | 19 | 8.3 | > 10 | 16 | 10 | > 10 | 18 | 64 (≈ 199 µM) | 19 | 64 (≈ 199 µM) | > 10 | inactive | > 9.5 | 20 | 18 | > 100 | 128 (≈ 398 µM) | > 10 | 64 (≈ 199 µM) | 9.2 | inhibition zone (IZ) (Enterococcus faecalis): inactive; EC50 [14]: > 10 µM; zone of inhibition at 400 µg/disc [15]: 18 mm; MIC [16]: 64 µg/mL (≈ 199 µM); EC50 (Yellow fever virus): > 9.5 µM; EC50 (Poliovirus 1): > 10 µM; zone of inhibition at 400 µg/disc (Staphylococcus aureus [17]): 22 mm; CC50 [18]: 9.5 µM; MIC [19]: > 100 µg/mL; CC50 [20]: 7 µM; zone of inhibition at 400 µg/disc (Bacillus cereus): 19 mm; zone of inhibition at 400 µg/disc [21]: 20 mm; CC50 (CCRF-CEM): 8.7 µM; CC50 [22]: 10 µM; MIC [23]: 64 µg/mL (≈ 199 µM); EC50 [24]: > 7 µM; inhibition zone (IZ) (Enterococcus hirae): inactive
2 | FC(F)(F)c1cccc(NC(=S)Nc2cccc(Cl)c2)c1 | 26 | 9.6 | > 20 | 27 | 19 | > 19 | 30 | 32 (≈ 96.7 µM) | 27 | 32 (≈ 96.7 µM) | > 20 | inactive | > 9.5 | 29 | 27 | 100 (≈ 302 µM) | 32 (≈ 96.7 µM) | > 20 | 32 (≈ 96.7 µM) | 11 | zone of inhibition at 400 µg/disc (Enterococcus faecalis; ATCC 29212, 18 h, read-out: IZ): 20 mm; EC50 [14]: > 20 µM; zone of inhibition at 400 µg/disc [15]: 28 mm; MIC [16]: 64 µg/mL (≈ 193 µM); EC50 (Yellow fever virus): > 9.5 µM; EC50 (Poliovirus 1): > 20 µM; zone of inhibition at 400 µg/disc (Staphylococcus aureus [17]): 29 mm; CC50 [18]: 9.5 µM; MIC [19]: 100 µg/mL (≈ 302 µM); CC50 [20]: 10 µM; zone of inhibition at 400 µg/disc (Bacillus cereus): 23 mm; zone of inhibition at 400 µg/disc [21]: 26 mm; CC50 (CCRF-CEM): 9.1 µM; CC50 [22]: 20 µM; MIC [23]: 32 µg/mL (≈ 96.7 µM); EC50 [24]: > 10 µM; inhibition zone (IZ) (Enterococcus hirae): inactive

Reference: ChEMBL document CHEMBL3616436, “Synthesis, cytotoxicity and antimicrobial activity of thiourea derivatives incorporating 3-(trifluoromethyl)phenyl moiety” (Eur J Med Chem, 2015)
